Results as given in ChEMBL document CHEMBL1154598, “7-Hydroxy-benzopyran-4-one derivatives: a novel pharmacophore of peroxisome proliferator-activated receptor alpha and -gamma (PPARalpha and gamma) dual agonists” (J Med Chem, 2009).

How the values were obtained:
[1] = molecular target: T1, Peroxisome proliferator-activated receptor gamma (Homo sapiens) (UniProt P37231); assay: Agonist activity at human PPARgamma expressed in HEK293 cells co-transfected with PPRE assessed as beta-galactosidase signal at 25 uM after 48 hrs by reporter gene assay relative to control; assay type: functional, cell-based
T1 sequence (whole entry): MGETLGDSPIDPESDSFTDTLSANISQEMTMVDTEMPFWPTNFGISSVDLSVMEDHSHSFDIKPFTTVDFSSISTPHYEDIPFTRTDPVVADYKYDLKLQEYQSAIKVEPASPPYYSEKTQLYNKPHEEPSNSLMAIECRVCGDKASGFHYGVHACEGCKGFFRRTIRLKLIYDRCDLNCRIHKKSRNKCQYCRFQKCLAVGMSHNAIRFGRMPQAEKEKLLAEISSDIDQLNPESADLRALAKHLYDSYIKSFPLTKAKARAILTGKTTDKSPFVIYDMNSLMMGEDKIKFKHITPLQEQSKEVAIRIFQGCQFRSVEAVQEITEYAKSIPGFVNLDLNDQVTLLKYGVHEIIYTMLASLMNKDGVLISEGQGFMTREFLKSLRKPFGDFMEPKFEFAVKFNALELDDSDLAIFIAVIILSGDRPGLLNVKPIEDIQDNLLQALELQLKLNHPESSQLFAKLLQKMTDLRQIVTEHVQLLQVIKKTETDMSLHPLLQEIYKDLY
Method in brief: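 HEK293 cells were transfected with FuGENE 6 using a PPRE-luciferase reporter, pSG5-hPPARγ1 and a β-galactosidase control plasmid. After 24 h they were replated at 5 × 10⁴ cells/well, attached overnight, then treated for 48 h with 0.1% DMSO as vehicle. Luciferase was read, normalized to the β-gal signal and reported as fold activation over vehicle. Mean of two experiments in triplicate.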

[2] = molecular target: T2, Peroxisome proliferator-activated receptor alpha (Homo sapiens) (UniProt Q07869); assay: Agonist activity at human PPARalpha expressed in HEK293 cells co-transfected with PPRE assessed as beta-galactosidase signal at 25 uM after 48 hrs by reporter gene assay relative to control; assay type: functional, cell-based
T2 sequence (whole entry): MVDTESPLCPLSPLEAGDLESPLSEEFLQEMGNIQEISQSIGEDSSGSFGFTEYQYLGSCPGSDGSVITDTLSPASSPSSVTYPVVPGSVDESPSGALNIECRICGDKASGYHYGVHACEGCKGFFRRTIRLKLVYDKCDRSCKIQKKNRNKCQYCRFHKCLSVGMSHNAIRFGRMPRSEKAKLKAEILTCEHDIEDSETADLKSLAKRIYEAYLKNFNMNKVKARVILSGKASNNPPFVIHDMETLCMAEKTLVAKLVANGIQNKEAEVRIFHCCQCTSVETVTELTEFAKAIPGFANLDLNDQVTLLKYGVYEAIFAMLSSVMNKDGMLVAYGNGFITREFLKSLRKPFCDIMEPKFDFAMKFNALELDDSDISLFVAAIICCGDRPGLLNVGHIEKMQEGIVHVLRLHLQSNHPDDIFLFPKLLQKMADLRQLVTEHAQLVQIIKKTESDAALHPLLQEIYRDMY
Method in brief: (§1)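 Human PPARα transactivation in HEK293 cells grown in DMEM/F-12 with 10% heat-inactivated FBS. Cells were transfected with FuGENE 6 using a PPRE-luciferase reporter, pBI-G-hPPARα and a β-galactosidase control plasmid. After 24 h they were replated at 5 × 10⁴ cells/well, attached overnight, then dosed for 48 h with 0.1% DMSO as vehicle. Luciferase was normalized to β-gal and expressed as fold over vehicle. Two experiments, each in triplicate.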

[3] = molecular target: T2, Peroxisome proliferator-activated receptor alpha (Homo sapiens); assay: Agonist activity at human PPARalpha expressed in HEK293 cells co-transfected with PPRE assessed as beta-galactosidase signal at 40 uM after 48 hrs by reporter gene assay relative to control; assay type: functional, cell-based; method in brief: as §1
[4] = molecular target: T1, Peroxisome proliferator-activated receptor gamma (Homo sapiens); assay: Agonist activity at PPARgamma expressed in mouse RAW264.7 cells assessed as beta-galactosidase signal at 10 uM by reporter gene assay relative to control; assay type: functional, cell-based
[5] = molecular target: T3, Peroxisome proliferator-activated receptor gamma (Homo sapiens, UniProt P37231); assay: Agonist activity at human PPARgamma assessed as luciferase activity by transactivation assay; assay type: functional
T3 sequence (P37231 whole entry): T1 sequence (whole entry)
Method in brief: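 Transiently transfected HEK293 (PPRE-luciferase reporter plus pSG5-hPPARγ1 and β-gal control), compound exposure 48 h. EC50 is the ligand concentration giving half-maximal fold induction of β-gal-normalized luciferase, fitted by nonlinear regression. Means of three experiments.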

[6] = molecular target: T4, Peroxisome proliferator-activated receptor alpha (Homo sapiens, UniProt Q07869); assay: Agonist activity at human PPARalpha assessed as luciferase activity by transactivation assay; assay type: functional
T4 sequence (Q07869 whole entry): T2 sequence (whole entry)

[7] = Cytotoxicity against HEK293 cells assessed as viable cells at 50 uM after 48 hrs by aqueous one solution cell proliferation assay relative to control; assay type: cell-based; conditions: human, read-out: Activity
Method in brief: (§2)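 HEK293 cells were seeded overnight, then exposed to 0–100 μM compound for 48 h at 37 °C in 5% CO₂. MTS reagent was added for a further 2 h and absorbance read at 490 nm. Viability is given as % relative to DMSO vehicle control. Two experiments, each in quadruplicate.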

[8] = Cytotoxicity against HEK293 cells assessed as viable cells at 100 uM after 48 hrs by aqueous one solution cell proliferation assay relative to control; assay type: cell-based; conditions: human, read-out: Activity; method in brief: as §2
[9] = Cytotoxicity against HEK293 cells assessed as viable cells at 0.1 uM after 48 hrs by aqueous one solution cell proliferation assay relative to control; assay type: cell-based; conditions: human, read-out: Activity; method in brief: as §2
HEK293 = assay: Cytotoxicity against HEK293 cells assessed as decrease in viable cells at 50 uM after 48 hrs by aqueous one solution cell proliferation assay relative to control; assay type: cell-based; conditions: human, hek293, 48 h; method in brief: as §2
[10] = Cytotoxicity against HEK293 cells assessed as viable cells at 10 uM after 48 hrs by aqueous one solution cell proliferation assay relative to control; assay type: cell-based; conditions: human, read-out: Activity; method in brief: as §2

Row | SMILES | fold change (FC) [1] | fold change (FC) [2] | fold change (FC) [3] | further results
1 | O=c1cc(-c2ccccc2O)oc2cc(O)ccc12 | 6.8 | 3.6 | 4.9 | 
2 | O=c1c(-c2ccc(O)cc2)coc2cc(O)c(O)cc12 | 4.4 | 1.8 | 4 | 
3 | COc1ccc(-c2coc3cc(O)ccc3c2=O)cc1 | 12.8 | 7.5 | 7.8 | 
4 | COc1ccc([C@@H]2CC(=O)c3c(O)cc(O)cc3O2)cc1O | 3.8 | 1.9 | 2 | 
5 | O=c1c(O)c(-c2ccc(O)cc2)oc2cc(O)cc(O)c12 | 3.5 | 1.8 | 2.6 | fold change (FC) [4]: 7.6
6 | O=c1cc(-c2ccccc2)oc2cc(O)cc(O)c12 | 4 | 3.4 | 5.3 | fold change (FC) [4]: 5.6
7 | O=c1cc(-c2ccc(O)cc2)oc2cc(O)ccc12 | 5 | 1.5 | 2.6 | 
8 | O=c1c(-c2ccc(F)cc2)coc2cc(O)ccc12 | 148 | 8.6 | 28.7 | EC50 [5]: 15.4 µM; EC50 [6]: 33.1 µM; viability at 48 h, 50 µM [7]: > 67%
9 | COc1cc(-c2cc(=O)c3c(O)cc(O)cc3o2)ccc1O | 2.2 | 1.1 | 1.3 | 
10 | CN(CCOc1ccc(CC2SC(=O)NC2=O)cc1)c1ccccn1 (stereo not drawn) [ROSIGLITAZONE] |  |  |  | viability at 48 h, 100 µM [8]: 46%
11 | CN(CCOc1ccc(C[C@H](Nc2ccccc2C(=O)c2ccccc2)C(=O)O)cc1)c1ccccn1 |  |  |  | viability at 48 h, 100 µM [8]: 33%
12 | O=c1cc(-c2ccc(O)cc2)oc2cc(O)cc(O)c12 | 5.4 | 2 | 2.3 | fold change (FC) [4]: 8.13
13 | O=C1C[C@@H](c2ccc(O)cc2)Oc2cc(O)cc(O)c21 | 1.7 | 1.2 | 1.7 | 
14 | COc1ccc2c(=O)c(-c3ccc4c(c3)OCO4)coc2c1 | 25.2 | 2.2 | 2.4 | 
15 | CC(C)OC(=O)C(C)(C)Oc1ccc(C(=O)c2ccc(Cl)cc2)cc1 [FENOFIBRATE] |  |  |  | viability at 48 h, 0.1 µM [9]: > 90%; Activity (HEK293): 38%
16 | O=c1c(-c2ccc(O)cc2)coc2cc(O)ccc12 | 9.6 | 6.2 | 13.4 | 
17 | O=c1cc(-c2ccc(O)c(O)c2)oc2ccccc12 | 5 | 2.8 | 7.7 | 
18 | O=c1cc(-c2cccc(O)c2)oc2cc(O)ccc12 | 6.3 | 8.2 | 14.8 | 
19 | COc1ccc(-c2cc(=O)c3c(O)cc(O)cc3o2)cc1O | 7.3 | 2.8 | 3.8 | 
20 | O=c1c(-c2ccc3c(c2)OCCO3)coc2cc(OC3CCCCO3)ccc12 (stereo not drawn) | 2 | 2.5 | 3.3 | 
21 | COc1cc(OC)cc(-c2coc3cc(O)ccc3c2=O)c1 | 116 | 4.8 | 25.3 | EC50 [5]: 18.9 µM; EC50 [6]: 24.6 µM; viability at 48 h, 10 µM [10]: > 80%; viability at 48 h, 50 µM [7]: > 67%
22 | COc1ccc(-c2cc(=O)c3c(O)cc(O)cc3o2)cc1 | 7.7 | 2.3 | 5.2 | 
23 | O=c1cc(-c2ccc(O)cc2)oc2ccc(O)cc12 | 5 | 2.6 | 3.5 | 
24 | O=c1c(-c2ccc3c(c2)OCO3)coc2cc(O)ccc12 [PSEUDOBAPTOGENIN] | 38.5 | 5.6 | 11.7 | EC50 [5]: 26.9 µM; EC50 [6]: 8.9 µM; viability at 48 h, 10 µM [10]: > 90%; viability at 48 h, 100 µM [8]: > 60%; viability at 48 h, 50 µM [7]: > 67%
25 | O=c1cc(-c2ccc(O)cc2)oc2cccc(O)c12 | 8.9 | 2.4 | 3.7 | 
26 | COc1cccc(-c2coc3cc(O)ccc3c2=O)c1 | 57.5 | 16.5 | 43 | EC50 [5]: 22.3 µM; EC50 [6]: 23.1 µM; viability at 48 h, 10 µM [10]: > 90%; viability at 48 h, 100 µM [8]: > 60%; viability at 48 h, 50 µM [7]: > 67%
